Measured values as given in ChEMBL document CHEMBL1128519, “Semisynthetic chemical modification of the antifungal lipopeptide echinocandin B (ECB): structure-activity studies of the lipophilic and geometric parameters of polyarylated acyl analogs of ECB” (J Med Chem, 1995).
Values after ≈ are worked out from the molar mass of the structure shown. Numbered stars: 1 amine (or outer) side, 2 acyl side, 3 side chain; on linkers, the order of the positions; unused ones are H or OH. Bridge positions count the residues as written; N and C are the ends. Square brackets hold non-standard residues; d marks the D form. Peptide text beside a SMILES is read from it. * marks the point of attachment. Orn(4R-OH,5R-OH) = O=C([C@H](C[C@@H](O)[C@@H](O)N[*:3])N[*:1])[*:2]; hTyr(3S-OH,4S-OH) = N[C@H](C(=O)O)[C@H](O)[C@@H](O)c1ccc(O)cc1; Benzoyl(4-(4-OctO-Ph)) = CCCCCCCCOc1ccc(-c2ccc(C(=O)*)cc2)cc1; X17 = CCCCOCCOc1ccc(C#Cc2ccc(-c3ccc(C(=O)*)cc3)cc2)cc1; X6 = CCCCOCCOc1ccc(-c2ccc(-c3ccc(C(=O)*)cc3)cc2)cc1; X7 = CCCCCCOc1ccc(-c2ccc(-c3ccc(C(=O)*)cc3)cc2)cc1; X2 = CCCOc1ccc(C#Cc2ccc(-c3ccc(C(=O)*)cc3)cc2)cc1; Pro(3S-OH,4S-Me) = C[C@H]1CN[C@H](C(=O)O)[C@H]1O; X14 = COc1ccc(C#Cc2ccc(-c3ccc(C(=O)*)cc3)cc2)cc1; X8 = O=C(c1ccc(-c2ccc(C#Cc3ccccc3)cc2)cc1)*; X9 = CCCCCCCCCCOc1ccc2cc(C(=O)*)ccc2c1; Hyp = O=C(O)[C@@H]1C[C@@H](O)CN1

Assays:
Candida albicans [1] = assay: Antifungal activity against Candida albicans; assay type: functional
Method in brief: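 Broth microdilution, C. albicans A26 (ATCC 62342) grown on Sabouraud dextrose agar at 35 °C; inoculum 1 × 10^5 conidia/mL in antibiotic 3 broth. Compounds dissolved at 1.0 mg/mL in methanol, 2-fold serial dilutions from 80 µg/mL, duplicate. Read after 48 h at 35 °C. MIC = lowest concentration completely inhibiting visible growth.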

Candida albicans [2] = assay: In vivo antifungal activity administered intraperitoneally against Candida albicans infections in mice.; assay type: functional; conditions: ip
Method in brief: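 Male ICR mice (18-20 g), X-irradiated with 400 r 24 h before iv tail-vein infection with 2 × 10^6 C. albicans A26 cells in saline. Compounds suspended in β-cyclodextrin, given parenterally at 0, 4, 24 and 48 h post-infection. 10 mice per dose, top dose 10 mg/kg with 2-fold dilutions down to 0.039 mg/kg. 7-day survival; ED50 by Reed-Muench.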

Candida albicans [3] = assay: In vivo antifungal activity administered orally against Candida albicans infections in mice.; assay type: functional; conditions: po
Method in brief: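 X-irradiated (400 r, 24 h prior) male ICR mice infected iv with 2 × 10^6 C. albicans A26 cells. Oral gavage in cremophor (5%)/linoleic acid (8%)/water vehicle, b.i.d. × 4 starting immediately post-infection. 10 mice per dose level. Study ends at day 7; ED50 = dose giving 50% survival, by Reed-Muench.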

[4] = molecular target: Beta-1,3-glucan synthase (Candida albicans) (UniProt O13428); assay: In vitro inhibition of glucan synthase obtained from Candida albicans at a concentration of 10 ug/mL.
Method in brief: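 Purified, solubilized β-(1,3)-D-glucan synthase prepared from C. albicans. Percent inhibition measured at 10 µg/mL compound, single determination.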

Beta-1,3-glucan synthase (Candida albicans), sequence (O13428 as listed by the source): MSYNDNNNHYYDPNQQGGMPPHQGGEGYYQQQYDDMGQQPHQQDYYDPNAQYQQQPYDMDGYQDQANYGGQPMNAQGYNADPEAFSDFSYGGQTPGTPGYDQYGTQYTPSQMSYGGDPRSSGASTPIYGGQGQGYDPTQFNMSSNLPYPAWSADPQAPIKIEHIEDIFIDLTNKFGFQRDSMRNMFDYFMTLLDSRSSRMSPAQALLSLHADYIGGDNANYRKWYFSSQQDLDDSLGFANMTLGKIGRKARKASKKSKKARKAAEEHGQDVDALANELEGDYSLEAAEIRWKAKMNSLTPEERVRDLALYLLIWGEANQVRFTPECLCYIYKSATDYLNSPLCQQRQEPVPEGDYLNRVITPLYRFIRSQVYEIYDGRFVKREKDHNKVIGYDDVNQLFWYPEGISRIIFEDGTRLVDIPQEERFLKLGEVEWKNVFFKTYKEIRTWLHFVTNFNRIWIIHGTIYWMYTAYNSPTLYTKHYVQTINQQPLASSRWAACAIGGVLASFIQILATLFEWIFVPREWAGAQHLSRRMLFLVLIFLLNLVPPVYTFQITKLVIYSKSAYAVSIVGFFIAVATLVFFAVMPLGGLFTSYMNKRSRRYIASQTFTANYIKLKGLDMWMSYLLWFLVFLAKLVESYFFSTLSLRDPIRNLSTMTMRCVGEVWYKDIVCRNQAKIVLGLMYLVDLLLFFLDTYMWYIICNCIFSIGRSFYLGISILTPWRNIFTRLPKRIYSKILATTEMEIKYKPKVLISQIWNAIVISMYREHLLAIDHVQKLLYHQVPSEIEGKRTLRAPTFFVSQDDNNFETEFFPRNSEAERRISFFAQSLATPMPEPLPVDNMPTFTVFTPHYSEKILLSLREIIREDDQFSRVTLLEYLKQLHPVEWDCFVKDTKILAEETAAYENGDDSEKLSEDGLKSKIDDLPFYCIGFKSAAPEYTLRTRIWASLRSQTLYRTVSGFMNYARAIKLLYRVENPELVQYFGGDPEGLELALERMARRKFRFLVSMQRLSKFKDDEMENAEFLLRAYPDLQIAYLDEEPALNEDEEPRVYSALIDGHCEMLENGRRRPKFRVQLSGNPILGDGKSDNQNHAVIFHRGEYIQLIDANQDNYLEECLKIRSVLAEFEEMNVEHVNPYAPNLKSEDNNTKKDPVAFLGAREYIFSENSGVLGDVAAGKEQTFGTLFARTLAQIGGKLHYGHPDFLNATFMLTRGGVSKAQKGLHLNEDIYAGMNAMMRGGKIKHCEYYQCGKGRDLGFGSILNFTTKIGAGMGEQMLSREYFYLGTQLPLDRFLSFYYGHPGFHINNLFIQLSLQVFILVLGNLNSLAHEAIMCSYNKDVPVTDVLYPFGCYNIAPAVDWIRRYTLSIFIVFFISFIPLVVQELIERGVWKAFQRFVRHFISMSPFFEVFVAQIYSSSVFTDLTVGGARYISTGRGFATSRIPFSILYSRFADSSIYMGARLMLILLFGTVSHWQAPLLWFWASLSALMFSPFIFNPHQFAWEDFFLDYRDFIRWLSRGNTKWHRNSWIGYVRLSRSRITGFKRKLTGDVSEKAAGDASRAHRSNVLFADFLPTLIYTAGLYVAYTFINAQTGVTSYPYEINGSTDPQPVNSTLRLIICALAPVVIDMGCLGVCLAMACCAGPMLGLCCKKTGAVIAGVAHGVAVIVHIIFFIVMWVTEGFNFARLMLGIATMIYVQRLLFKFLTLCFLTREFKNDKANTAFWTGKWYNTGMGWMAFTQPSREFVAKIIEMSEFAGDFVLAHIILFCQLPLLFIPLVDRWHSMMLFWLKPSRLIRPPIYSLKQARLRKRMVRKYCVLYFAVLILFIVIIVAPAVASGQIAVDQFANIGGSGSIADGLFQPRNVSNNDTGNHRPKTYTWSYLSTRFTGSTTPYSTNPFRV

SMILES | MIC (Candida albicans [1]) | ED50 (Candida albicans [2]) | ED50 (Candida albicans [3]) | inhibition [4]
CCCCCCOc1ccc(-c2ccc(-c3ccc(C(=O)N[C@H]4C[C@@H](O)[C@@H](O)NC(=O)[C@@H]5[C@@H](O)[C@@H](C)CN5C(=O)[C@H]([C@@H](C)O)NC(=O)[C@H]([C@H](O)[C@@H](O)c5ccc(O)cc5)NC(=O)[C@@H]5C[C@@H](O)CN5C(=O)[C@H]([C@@H](C)O)NC4=O)cc3)cc2)cc1 (X7-[Orn(4R-OH,5R-OH)]T[Hyp][hTyr(3S-OH,4S-OH)]T[Pro(3S-OH,4S-Me)]; lactam 1-C) | 0.03 µg/mL (≈ 0.026 µM) | 0.8 mg/kg | 6.8 mg/kg | –
CCCCOCCOc1ccc(C#Cc2ccc(-c3ccc(C(=O)N[C@H]4C[C@@H](O)[C@@H](O)NC(=O)[C@@H]5[C@@H](O)[C@@H](C)CN5C(=O)[C@H]([C@@H](C)O)NC(=O)[C@H]([C@H](O)[C@@H](O)c5ccc(O)cc5)NC(=O)[C@@H]5C[C@@H](O)CN5C(=O)[C@H]([C@@H](C)O)NC4=O)cc3)cc2)cc1 (X17-[Orn(4R-OH,5R-OH)]T[Hyp][hTyr(3S-OH,4S-OH)]T[Pro(3S-OH,4S-Me)]; lactam 1-C) | 0.02 µg/mL (≈ 0.0167 µM) | – | 10.6 mg/kg | 81.9%
CCCOc1ccc(C#Cc2ccc(-c3ccc(C(=O)N[C@H]4C[C@@H](O)[C@@H](O)NC(=O)[C@@H]5[C@@H](O)[C@@H](C)CN5C(=O)[C@H]([C@@H](C)O)NC(=O)[C@H]([C@H](O)[C@@H](O)c5ccc(O)cc5)NC(=O)[C@@H]5C[C@@H](O)CN5C(=O)[C@H]([C@@H](C)O)NC4=O)cc3)cc2)cc1 (X2-[Orn(4R-OH,5R-OH)]T[Hyp][hTyr(3S-OH,4S-OH)]T[Pro(3S-OH,4S-Me)]; lactam 1-C) | < 0.01 µg/mL | 0.4 mg/kg | 7 mg/kg | 83.5%
CCCCOCCOc1ccc(-c2ccc(-c3ccc(C(=O)N[C@H]4C[C@@H](O)[C@@H](O)NC(=O)[C@@H]5[C@@H](O)[C@@H](C)CN5C(=O)[C@H]([C@@H](C)O)NC(=O)[C@H]([C@H](O)[C@@H](O)c5ccc(O)cc5)NC(=O)[C@@H]5C[C@@H](O)CN5C(=O)[C@H]([C@@H](C)O)NC4=O)cc3)cc2)cc1 (X6-[Orn(4R-OH,5R-OH)]T[Hyp][hTyr(3S-OH,4S-OH)]T[Pro(3S-OH,4S-Me)]; lactam 1-C) | 0.03 µg/mL (≈ 0.0256 µM) | 0.3 mg/kg | 13.6 mg/kg | 80.1%
CCCCCCCCOc1ccc(-c2ccc(C(=O)N[C@H]3C[C@@H](O)[C@@H](O)NC(=O)[C@@H]4[C@@H](O)[C@@H](C)CN4C(=O)[C@H]([C@@H](C)O)NC(=O)[C@H]([C@H](O)[C@@H](O)c4ccc(O)cc4)NC(=O)[C@@H]4C[C@@H](O)CN4C(=O)[C@H]([C@@H](C)O)NC3=O)cc2)cc1 ({Benzoyl(4-(4-OctO-Ph))}-[Orn(4R-OH,5R-OH)]T[Hyp][hTyr(3S-OH,4S-OH)]T[Pro(3S-OH,4S-Me)]; lactam 1-C) | 0.0025 µg/mL (≈ 0.00226 µM) | 0.5 mg/kg | 27.3 mg/kg | 81.5%
C[C@@H](O)[C@@H]1NC(=O)[C@H]([C@H](O)[C@@H](O)c2ccc(O)cc2)NC(=O)[C@@H]2C[C@@H](O)CN2C(=O)[C@H]([C@@H](C)O)NC(=O)[C@@H](NC(=O)c2ccc(-c3ccc(C#Cc4ccccc4)cc3)cc2)C[C@@H](O)[C@@H](O)NC(=O)[C@@H]2[C@@H](O)[C@@H](C)CN2C1=O (X8-[Orn(4R-OH,5R-OH)]T[Hyp][hTyr(3S-OH,4S-OH)]T[Pro(3S-OH,4S-Me)]; lactam 1-C) | 0.039 µg/mL (≈ 0.0362 µM) | 0.6 mg/kg | 18.8 mg/kg | 75.8%
CCCCCCCCCCOc1ccc2cc(C(=O)N[C@H]3C[C@@H](O)[C@@H](O)NC(=O)[C@@H]4[C@@H](O)[C@@H](C)CN4C(=O)[C@H]([C@@H](C)O)NC(=O)[C@H]([C@H](O)[C@@H](O)c4ccc(O)cc4)NC(=O)[C@@H]4C[C@@H](O)CN4C(=O)[C@H]([C@@H](C)O)NC3=O)ccc2c1 (X9-[Orn(4R-OH,5R-OH)]T[Hyp][hTyr(3S-OH,4S-OH)]T[Pro(3S-OH,4S-Me)]; lactam 1-C) | 0.005 µg/mL (≈ 0.00451 µM) | 1.6 mg/kg | 46.1 mg/kg | 82.2%
COc1ccc(C#Cc2ccc(-c3ccc(C(=O)N[C@H]4C[C@@H](O)[C@@H](O)NC(=O)[C@@H]5[C@@H](O)[C@@H](C)CN5C(=O)[C@H]([C@@H](C)O)NC(=O)[C@H]([C@H](O)[C@@H](O)c5ccc(O)cc5)NC(=O)[C@@H]5C[C@@H](O)CN5C(=O)[C@H]([C@@H](C)O)NC4=O)cc3)cc2)cc1 (X14-[Orn(4R-OH,5R-OH)]T[Hyp][hTyr(3S-OH,4S-OH)]T[Pro(3S-OH,4S-Me)]; lactam 1-C) | 0.02 µg/mL (≈ 0.018 µM) | – | 19 mg/kg | 81%
